Most compounds without a hit are left out; they make up all but 2.7% or so of the library.
HIV Rev-RRE inh = HIV-1 Rev-RRE binding inhibitors, primary screen, biochemical, FRET, protein-RNA interaction; P05866; Rev peptide-RRE RNA binding; inhibition, % at 8 µM; 0.79% of 97,000 active; AID 704, 2007;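 active means inhibition above the screen-wide mean plus 3 SD, cut at about 35% in these data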;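 further: 0% = median DMSO wells and 100% = median Neomycin B control wells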
Target sequence (P05866 whole entry, looked up): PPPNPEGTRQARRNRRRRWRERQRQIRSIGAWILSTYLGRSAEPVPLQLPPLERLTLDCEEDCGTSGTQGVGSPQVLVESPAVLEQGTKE
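Assay system: labelled RRE RNA duplex and labelled Rev peptide / Medium: HEPES pH 7.5 salt buffer with EDTA / Reagent: labelled Rev peptide / Schedule: 5 + 15 min at 25 °C / Signal: FRET, excitation 480 nm, emission 540 nm donor and 671 nm acceptor / Benchmarks: DMSO and neomycin B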
hDAT+cocaine = changed hDAT dopamine uptake under cocaine IC80, either direction, primary screen, cocaine antagonist project, cell-based, LLC-PK1 hDAT, [14C]-dopamine uptake, MLSMR. 1.3% of 110,000 active. LLC-PK1 hDAT cells, [14C]-dopamine uptake with cocaine IC80; actives deviate in either direction. B-score at 10 µM. AID 449768, 2010. Sodium-dependent dopamine transporter (Homo sapiens), Q01959;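 active means Z score or B-score, a plate-position-corrected score, falls beyond the plate's 99.7% confidence bounds, in either direction; inactive means both scores lie inside the 99.7% bounds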;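 further: scored against the spread of the other compound wells on the same plate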
Target sequence (Q01959 whole entry, looked up): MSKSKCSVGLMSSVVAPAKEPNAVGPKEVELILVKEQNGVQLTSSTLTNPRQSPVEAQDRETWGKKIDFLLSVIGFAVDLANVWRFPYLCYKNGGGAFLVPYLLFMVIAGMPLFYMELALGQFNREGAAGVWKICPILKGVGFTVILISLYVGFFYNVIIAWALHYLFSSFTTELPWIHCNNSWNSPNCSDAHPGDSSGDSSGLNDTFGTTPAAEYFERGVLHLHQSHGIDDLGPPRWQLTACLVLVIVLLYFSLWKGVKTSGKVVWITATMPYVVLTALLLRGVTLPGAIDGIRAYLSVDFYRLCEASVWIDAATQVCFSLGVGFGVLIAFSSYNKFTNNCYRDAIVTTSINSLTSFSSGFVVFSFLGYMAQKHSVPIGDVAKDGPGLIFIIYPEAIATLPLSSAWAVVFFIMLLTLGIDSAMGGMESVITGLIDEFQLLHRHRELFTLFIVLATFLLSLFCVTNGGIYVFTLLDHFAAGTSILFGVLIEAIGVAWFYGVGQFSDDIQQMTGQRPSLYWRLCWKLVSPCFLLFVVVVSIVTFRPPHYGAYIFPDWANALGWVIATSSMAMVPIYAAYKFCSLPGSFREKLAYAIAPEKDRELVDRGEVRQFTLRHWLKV
PTPN22 act = LYP phosphatase activators, primary screen, biochemical, DiFMUP fluorescence, 2 µM; Tyrosine-protein phosphatase non-receptor type 22 (Homo sapiens), Q9Y2R2; 0.11% of 96,000 active; recombinant LYP; 0 = plate median, 100 = signal doubled; activation, % at 2 µM;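 active means activation at 2 µM above a set limit, the mean plus 5 SD, cut at about 37% in these data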
LYP inh 2 = PTPN22 phosphatase inhibitors, primary screen, biochemical, DiFMUP fluorescence, 2 µM. inhibition, % at 2 µM. AID 640, 2007. Tyrosine-protein phosphatase non-receptor type 22 (Homo sapiens), Q9Y2R2. 0.21% of 96,000 active. recombinant LYP catalytic domain;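 active means inhibition at 2 µM at or above a set limit, the screen mean plus 3 SD, cut at about 24% in these data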;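 further: 0% = DMSO with enzyme and 100% = enzyme fully blocked by orthovanadate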
PLK1 kinase inh = human PLK1 kinase inhibitors, primary screen, biochemical, TR-FRET; Serine/threonine-protein kinase PLK1 (Homo sapiens), P53350; recombinant PLK1 kinase, TR-FRET peptide phosphorylation; inhibition, % at 10 µM; 0.53% of 97,000 active;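 active means inhibition of 50% or more in the single-concentration screen; inactive means inhibition below 50%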;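 further: 0% = DMSO max control and 100% = H-89 dihydrochloride min control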
Plk1 PBD FP = Plk1 polo box domain binding inhibitors, primary screen, biochemical, fluorescence polarization; Serine/threonine-protein kinase PLK1 (Homo sapiens), P53350; Plk1 PBD phosphopeptide binding; inhibition, %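 (tested at about 20 µM)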; 0.13% of 97,000 active; AID 693, 2007; in the data active means inhibition above about 34%, passing the limit was not always enough
An asterisk follows results filed as active; x = not tested or not shown; [ ] = dose if it differs, or a comment.

SMILES | HIV Rev-RRE inh | hDAT+cocaine | PTPN22 act | LYP inh 2 | PLK1 kinase inh | Plk1 PBD FP
O=C(CCN1CCCCC1)c1ccc2c(c1)OCCO2 | 8.8 | 4.79* | 14.7 | -15.2 | -12.3 | -14.8
O=C(CSc1nnc(C2CC2)n1Cc1ccccc1)N1CCN(S(=O)(=O)c2ccccc2)CC1 | 9.0 | -7.41* | 0.6 | -3.8 | -9.2 | -29.1
COc1ccc(NS(=O)(=O)c2cc([N+](=O)[O-])ccc2N/N=C\c2c(C)[nH]c3ccccc23)cc1 | 44.2* | -0.0136 | 6.5 | -9.3 | -16.0 | -1.4
Cc1cc2cc(CN(C(=O)C3CC3)C3CCCC3)c3nnnn3c2cc1C | x | 2.89* | x | x | x | x
COc1cc2cc(CN(Cc3nnnn3Cc3ccco3)C3CCCCC3)c(=O)[nH]c2cc1OC | 45.1* | 3* | -7.6 | 7.3 | 0.3 | -6.2
Nc1ccc2[nH]ncc2c1 | x | -0.268 | x | x | x | x
O=C1CC(=O)N(Cc2ccco2)C(=S)N1 | 76.8* | -1.33 | 5.5 | -8.4 | -10.7 | 33.7
O=C(CN1CCCC1)N1c2ccccc2Sc2ccccc21 | -1.8 | -0.0153 | -12.1 | 10.1 | 6.9 | 6.0
O=C(CSc1nc(C2CC2)nc2ccccc12)N1c2ccccc2Sc2ccccc21 | 2.0 | x | 2.0 | -0.5 | -6.1 | 8.3
COc1ccc2cc(CN(Cc3ccco3)C(c3nnnn3C3CCCCC3)C(C)C)c(=O)[nH]c2c1 (stereo not given) | 7.5 | -0.274 | -23.2 | 26.3* | -13.9 | -10.8
CN(C)C=Nc1c(Br)cc(Br)c2nonc12 | 68.3*[fluorescence artefact?] | -0.495 | -4.1 | 2.4 | -8.6 | -45.9
N#Cc1c(-c2ccccc2)cc(-c2ccco2)c(C#N)c1N | 36.8* | x | -6.1 | 2.8 | -6.2 | 3.2
Cc1ccc(C(=O)C2(C)C3c4cc(Br)ccc4OC(=O)C32C(=O)c2ccco2)cc1 (stereo not given) | 10.8 | 0.774 | 24.1 | -22.4 | -7.3 | -25.1
CSc1ccccc1NC(=O)c1cccnc1 | 2.3 | 0.774 | 4.8 | -4.7 | -12.0 | -6.7
Cc1ccc(N2C(=O)CC(Sc3ncn[nH]3)C2=O)cc1C (stereo not given) | 3.8 | -3.08* | 3.9 | 0.3 | -7.9 | -15.9
COc1ccc(OC)c(CNC(=O)CCN2C(=O)COc3ccccc32)c1 | 4.2 | 1.62* | -11.5 | 6.8 | -7.5 | 2.3
COc1ccc(C2C=C(c3ccccc3)Nc3ncnn32)cc1 (stereo not given) | 44.9* | 1.03 | 5.9 | -2.0 | -20.9 | -25.4
FC(F)(F)c1ccc(C2[C@H]3CN(Cc4cccnc4)[C@H](c4ccccc4)C34CC2(c2ccccc2)C4)cc1 (stereo not given in full) | x | -0.154 | x | x | x | x
O=C(NCc1nc2ccccc2[nH]1)C1=C[C@@H](c2ccc(Br)cc2)C[C@@H](OCCCCO)O1 | x | 0.213 | x | x | x | x
O=[N+]([O-])c1ccc(N/N=C/c2cn(-c3ccccc3)nc2-c2ccccc2)cc1 | 63.7* | 0.945 | 2.8 | -1.3 | -18.1 | -26.9
Cn1c(C(=O)NCCN2CCN(Cc3ccccc3)CC2)cc2c(=O)n(C)c3ccccc3c21 | x | 3.16* | x | x | x | x
CCOC(=O)c1c(NC(=O)CSc2nnc(C)s2)sc2c1CCC(CC)C2 (stereo not given) | -2.4 | 2.22* | -10.1 | 7.5 | -21.4 | -10.6
Cc1cc(Nc2cc(Cl)nc(Sc3ccc(NC(=O)C4CC4)cc3)n2)n[nH]1 | x | -2.63* | x | x | x | x
O=c1c(Sc2ccccc2)c(C(F)(F)F)[nH]n1-c1ccccc1 | 6.7 | -2.2* | 5.9 | -3.4 | -7.2 | -4.4
CCOc1ccccc1NC(=O)CN1CCC(NC(=O)c2ccccc2)CC1 | 3.3 | -1.38 | -2.9 | 2.8 | -12.4 | 9.1
SMILES | HIV Rev-RRE inh | hDAT+cocaine | PTPN22 act | LYP inh 2 | PLK1 kinase inh | Plk1 PBD FP
Cc1cc(C)n2c(SCC(=O)N3CCN(S(=O)(=O)c4ccc(Cl)cc4)CC3)nnc2n1 | 7.6 | 0.561 | -25.9 | 24.0* | 3.4 | -13.2
O=C(CN(c1ccc(Cl)c(C(F)(F)F)c1)S(=O)(=O)c1ccccc1)N/N=C/c1cccc2c1OCCO2 | 4.5 | x | -1.5 | 3.8 | -10.1 | -8.9
COc1ccc(Br)cc1S(=O)(=O)n1ccnc1C | -3.6 | 2.66* | 0.7 | -2.5 | -8.1 | 4.0
O=C(O)C1C2C=CC3(CN(Cc4ccncc4)C(=O)C13)O2 (stereo not given) | x | -8.7* | x | x | x | x
O=C(CCN1CCc2ccccc2C1)c1ccc2c(c1)OCCO2 | 0.5 | -0.993 | 7.5 | -9.8 | -5.8 | -7.7
OCc1nc2ccccc2n1CC(O)Cn1ccc2ccccc21 (stereo not given) | 0.3 | 0.697 | -0.6 | 0.5 | -14.3 | 28.0
CC(=O)Nc1ccc2nc(-c3ccncc3)[nH]c2c1 | 6.7 | 0.343 | -2.8 | 5.1 | -9.8 | 4.5
CCOCCN1CCN(c2c(C)c(C)nc3cc(-c4cc(OC)cc(OC)c4)nn23)CC1 | 0.3 | 2.52* | 1.7 | -3.2 | -10.8 | -3.5
O=S(=O)(Nc1nc2ccccc2s1)c1ccc(Cl)s1 | 8.2 | -3.6* | -1.1 | 3.0 | -13.6 | -12.5
CCCn1nc(C(=O)N2CCc3ccccc3C2)c2ccccc2c1=O | 3.5 | 2.15 | -9.4 | 13.1 | -7.1 | -6.9
CCCCCc1c2c(cc(O)c1C(=O)O)OC(=O)c1c(cc(OC)cc1C(=O)CCCC)O2 | x | 5.3* | x | x | x | x
COc1ccc(C(=O)N2CCC(=O)N(C(CO)Cc3ccccc3)CC2)cc1 (stereo not given) | x | 0.319 | x | x | x | x
COc1cccc(N=Nc2c(N)[nH]n3c(=O)cc(-c4ccccc4)nc23)c1 | 6.7 | -0.0143 | -17.9 | 22.2 | -8.8 | 26.0
NC(=O)c1ccc2c(=O)n3c(-c4cccs4)csc3nc2c1 | x | 0.181 | x | x | x | x
O=C(CCC(=O)OC(C(=O)c1ccccc1)c1ccccc1)Nc1ccccc1 (stereo not given) | 4.4 | -0.407 | -27.6 | 24.5* | -5.8 | 10.1
Cn1c(CO)cnc1SCc1ccc([N+](=O)[O-])cc1 | 0.8 | -0.741 | x | x | -6.7 | -15.7
Cc1ccc(S(=O)(=O)N/N=C\c2cc([N+](=O)[O-])ccc2Cl)cc1 | 3.0 | -0.362 | 5.2 | 0.2 | -7.4 | 11.8
Cc1c(S(=O)(=O)N2CCc3ccccc3C2)c(=O)n(C)c(=O)n1C | -0.1 | 0.376 | -0.8 | 0.3 | -13.9 | -15.5
Clc1ccc(C2=CC(c3ccco3)n3ncnc3N2)cc1 (stereo not given) | 122.3*[fluorescence artefact?] | -0.533 | 5.8 | -6.0 | -10.9 | -35.7
CCn1c(SCC(=O)c2ccc(O)c(O)c2)nnc1-c1ccc(C)cc1 | -1.1 | -0.862 | -10.2 | 14.9 | 6.3 | -3.3
Cc1ccc(-n2c(CNc3ccc(F)cc3)nnc2SCC(N)=O)cc1 | -1.1 | x | 4.5 | -4.6 | -15.9 | -8.9
CC(=O)c1ccc(NC(=O)Nc2ccccc2)cc1 | 3.1 | 0.955 | -5.9 | 7.5 | -2.5 | 2.1
O=C(NCCSCc1ccc(Cl)cc1Cl)c1ccc(CN2CCOCC2)cc1 | 4.0 | 3.15* | -8.3 | 13.2 | -5.2 | -26.1

Source: PubChem BioAssay (several laboratories)
